# From ChEMBL document CHEMBL1125832, “Synthesis and dopaminergic activity of 3-substituted 1-(aminomethyl)-3,4-dihydro-5,6-dihydroxy-1H-2-benzopyrans: characterization of an auxiliary binding region in the D1 receptor” (J Med Chem, 1991)
# What was measured:
# [1] = molecular target: T1, D(2) dopamine receptor (Rattus norvegicus, UniProt P61169); test: Binding affinity using [3H]-spiperone radioligand competitive binding assay against dopamine receptor D2
# Outline: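 Rat striatal membranes in Tris pH 7.4 buffer with salts and ascorbate. [3H]spiperone at 300 pM final; nonspecific binding with 10 μM YM-09151-2. Incubated 20 min at 37 °C, then filtered. Ki derived from IC50 by Cheng-Prusoff.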
# [2] = molecular target: T1, D(2) dopamine receptor; test: Concentration required to inhibit 50% dopamine receptor D2 in a cell free homogenate of intermediate lobe of pituitary gland; type: functional
# [3] = molecular target: T2, Adrenergic receptor alpha-2 (Rattus norvegicus, UniProt P22086+P19328+P22909); test: Binding affinity towards alpha-2 adrenergic receptor using [3H]rauwolscine as radioligand in competitive binding assay; type: protein assay
# T2 sequence (P22086 whole entry): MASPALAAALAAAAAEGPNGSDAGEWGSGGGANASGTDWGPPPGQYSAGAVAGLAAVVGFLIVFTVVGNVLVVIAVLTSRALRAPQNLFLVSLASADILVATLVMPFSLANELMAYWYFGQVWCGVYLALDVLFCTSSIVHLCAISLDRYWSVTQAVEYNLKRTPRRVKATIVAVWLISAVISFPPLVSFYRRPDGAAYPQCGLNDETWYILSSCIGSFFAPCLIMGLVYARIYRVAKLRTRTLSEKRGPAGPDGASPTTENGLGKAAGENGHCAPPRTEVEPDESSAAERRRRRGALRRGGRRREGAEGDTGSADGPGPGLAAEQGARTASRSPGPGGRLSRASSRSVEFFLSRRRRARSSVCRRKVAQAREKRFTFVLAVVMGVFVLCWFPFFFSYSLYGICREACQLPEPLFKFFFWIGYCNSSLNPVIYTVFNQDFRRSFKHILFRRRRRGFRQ
# T2 sequence (P19328 whole entry): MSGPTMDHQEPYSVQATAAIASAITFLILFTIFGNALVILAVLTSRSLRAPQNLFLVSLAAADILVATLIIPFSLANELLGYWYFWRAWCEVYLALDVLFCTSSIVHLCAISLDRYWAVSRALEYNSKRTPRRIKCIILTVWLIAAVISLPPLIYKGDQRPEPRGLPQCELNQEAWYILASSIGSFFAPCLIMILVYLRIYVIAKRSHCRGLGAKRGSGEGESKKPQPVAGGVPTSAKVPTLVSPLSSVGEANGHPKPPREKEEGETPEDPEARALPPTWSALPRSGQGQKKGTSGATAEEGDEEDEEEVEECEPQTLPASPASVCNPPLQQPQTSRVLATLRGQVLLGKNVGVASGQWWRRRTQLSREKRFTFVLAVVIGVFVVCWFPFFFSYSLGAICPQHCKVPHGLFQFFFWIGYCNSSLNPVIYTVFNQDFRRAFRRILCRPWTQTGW
# T2 sequence (P22909 whole entry): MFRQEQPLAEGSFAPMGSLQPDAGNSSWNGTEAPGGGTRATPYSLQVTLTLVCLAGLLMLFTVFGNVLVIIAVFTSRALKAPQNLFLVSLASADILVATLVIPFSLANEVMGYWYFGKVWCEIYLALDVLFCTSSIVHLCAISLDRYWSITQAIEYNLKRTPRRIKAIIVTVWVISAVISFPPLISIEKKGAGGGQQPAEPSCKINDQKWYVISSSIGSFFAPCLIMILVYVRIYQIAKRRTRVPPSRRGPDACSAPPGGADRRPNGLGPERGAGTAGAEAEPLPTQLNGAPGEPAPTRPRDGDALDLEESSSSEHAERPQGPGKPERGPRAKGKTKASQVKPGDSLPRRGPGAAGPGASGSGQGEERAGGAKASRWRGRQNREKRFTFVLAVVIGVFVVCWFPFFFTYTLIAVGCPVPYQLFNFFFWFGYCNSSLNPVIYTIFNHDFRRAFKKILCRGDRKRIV
# Outline: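 Frozen rat cortex membranes in Tris pH 7.4 buffer with NaCl, KCl, MgCl2, CaCl2 and ascorbate. [3H]rauwolscine at 325 pM final; nonspecific binding with 10 μM yohimbine. Incubated 45 min at 37 °C, then filtered. Ki derived from IC50 by Cheng-Prusoff.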
# [4] = molecular target: T3, 5-hydroxytryptamine receptor 1A (Rattus norvegicus, UniProt P19327); test: Binding affinity towards 5-hydroxytryptamine 1A receptor using [3H]8-OH-DPAT as radioligand in competitive binding assay
# T3 sequence (P19327 whole entry): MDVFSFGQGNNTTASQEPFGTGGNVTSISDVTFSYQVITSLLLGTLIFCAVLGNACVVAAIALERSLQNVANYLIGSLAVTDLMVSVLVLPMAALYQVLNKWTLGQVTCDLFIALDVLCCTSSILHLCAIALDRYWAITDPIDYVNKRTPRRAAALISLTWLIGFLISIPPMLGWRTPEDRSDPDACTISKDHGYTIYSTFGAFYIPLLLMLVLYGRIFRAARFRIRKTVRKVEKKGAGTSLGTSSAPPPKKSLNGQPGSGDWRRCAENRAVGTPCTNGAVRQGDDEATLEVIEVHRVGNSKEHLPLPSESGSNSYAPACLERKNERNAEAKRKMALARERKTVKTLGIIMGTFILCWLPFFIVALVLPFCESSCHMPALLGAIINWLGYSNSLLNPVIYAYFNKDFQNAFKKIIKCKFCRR
# Outline: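 Rat anterior cortex membranes, pelleted and preincubated 30 min at 37 °C in 50 mM Tris-HCl pH 7.7, 4 mM CaCl2, 10 μM pargyline. Label [3H]8-OH-DPAT, 800 pM final; nonspecific binding with 10 μM spiroxatrine. Ki derived from IC50 by Cheng-Prusoff; mean with SEM range.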
# [5] = Intrinsic activity relative to dopamine at D-2 receptor.; type: functional
# [6] = molecular target: T4, D(1A) dopamine receptor (Rattus norvegicus, UniProt P18901); test: Inhibition of Dopamine receptor D1 activity by functional cyclase assay using cell free homogenate of rat striatum; type: tissue-based
# Outline: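 Adenylate cyclase stimulation in cell-free homogenate of rat striatum. EC50 is the concentration giving half-maximal stimulation of cAMP production.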
# [7] = molecular target: T4, D(1A) dopamine receptor; test: Binding affinity using [125 I] SCH 23982 radioligand competitive binding assay on dopamine receptor D1
# [8] = system: Rattus norvegicus; test: Rat rotation experiments were conducted to evaluate rational behavior of the rats by administering at a dose of […] subcutaneously; type: functional
# [9] = system: Rattus norvegicus; test: Rat rotation experiments were conducted to evaluate rational behavior of the rats by administering at a dose of […] oral; type: functional
# [10] = system: Rattus norvegicus; test: Rat rotation experiments were conducted to evaluate rational behavior of the rats by administering at a dose of 20 umol/kg oral; type: functional
# Outline: (§1)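 Rats with unilateral 6-hydroxydopamine lesions of the nigrostriatal bundle. Compound given subcutaneously or orally at the stated dose. Net contralateral rotations counted over 2 h after dosing and reported as mean ± SEM; negative values indicate ipsilateral turning.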
# [11] = system: Rattus norvegicus; test: Rat rotation experiments were conducted to evaluate rational behavior of the rats by administering at a dose of 1.0 umol/kg subcutaneously; type: functional; outline: as §1
# [12] = system: Rattus norvegicus; test: Rat rotation experiments were conducted to evaluate rational behavior of the rats by administering at a dose of 40 umol/kg oral; type: functional; outline: as §1
# [13] = system: Rattus norvegicus; test: Rat rotation experiments were conducted to evaluate rational behavior of the rats by administering at a dose of 2.0 umol/kg subcutaneously; type: functional; outline: as §1
# [14] = system: Rattus norvegicus; test: Rat rotation experiments were conducted to evaluate rational behavior of the rats by administering at a dose of 20.0 umol/Kg subcutaneously; type: functional; outline: as §1
# T4 sequence (P18901 whole entry): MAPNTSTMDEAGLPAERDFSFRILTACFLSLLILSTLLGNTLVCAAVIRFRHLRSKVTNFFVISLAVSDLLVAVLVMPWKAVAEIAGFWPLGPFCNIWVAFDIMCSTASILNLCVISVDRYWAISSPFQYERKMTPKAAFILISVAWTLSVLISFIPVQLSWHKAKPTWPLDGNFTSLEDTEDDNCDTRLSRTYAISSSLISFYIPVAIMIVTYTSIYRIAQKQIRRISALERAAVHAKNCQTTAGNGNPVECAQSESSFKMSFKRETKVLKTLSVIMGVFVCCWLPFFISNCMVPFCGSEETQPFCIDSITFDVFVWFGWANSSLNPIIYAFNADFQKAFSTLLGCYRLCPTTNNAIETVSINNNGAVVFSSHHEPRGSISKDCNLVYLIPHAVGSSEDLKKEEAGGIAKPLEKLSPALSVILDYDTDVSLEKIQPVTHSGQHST
# T1 sequence (P61169 whole entry): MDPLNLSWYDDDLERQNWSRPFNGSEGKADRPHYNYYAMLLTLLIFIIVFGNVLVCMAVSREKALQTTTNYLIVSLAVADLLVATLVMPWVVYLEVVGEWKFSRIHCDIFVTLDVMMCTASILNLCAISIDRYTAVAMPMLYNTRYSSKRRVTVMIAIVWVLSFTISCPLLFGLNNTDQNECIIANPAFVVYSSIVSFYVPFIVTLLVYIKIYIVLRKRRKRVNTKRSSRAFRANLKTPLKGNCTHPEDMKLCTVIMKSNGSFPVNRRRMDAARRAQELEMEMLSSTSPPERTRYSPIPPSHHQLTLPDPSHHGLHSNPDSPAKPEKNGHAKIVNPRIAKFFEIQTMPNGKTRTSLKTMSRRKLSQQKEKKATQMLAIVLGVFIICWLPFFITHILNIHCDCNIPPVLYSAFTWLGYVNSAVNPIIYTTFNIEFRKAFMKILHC
Compound,Ki [1],EC50 [2],Ki [3],Ki [4],Intrinsic activity [5],EC50 [6],Ki [7],Activity [8],Activity [9],Activity [10],Activity [11],Activity [12],Activity [13],Activity [14]
NC[C@@H]1OC(C2CCCCC2)Cc2c1ccc(O)c2O (stereo not given in full),1120 nM,7.03 µM,271 nM,> 20 µM,85%,1.7 nM,5.4 nM,,,,,,,
C=CCNC[C@@H]1OC(C2CCCCC2)Cc2c1ccc(O)c2O (stereo not given in full),,,2200 nM,> 20 µM,,30.3 nM,1540 nM,667,,,,,,
CC(C)(C)C1Cc2c(ccc(O)c2O)[C@H](CN)O1 (stereo not given in full),8190 nM,> 10 µM,450 nM,,,52.3 nM,31.8 nM,354,932,,,,,
NC[C@H]1O[C@@H](c2ccccc2)Cc2c1ccc(O)c2O,4610 nM,2.85 µM,2500 nM,> 20 µM,96%,,,,,,,,-22,-24

# Further lines, with some results ahead:
Ki [1],EC50 [2],Ki [3],Ki [4],Intrinsic activity [5],EC50 [6],Ki [7],Compound,Activity [8],Activity [9],Activity [10],Activity [11],Activity [12],Activity [13],Activity [14]
776 nM,3.91 µM,122 nM,18.1 µM,101%,,,NC[C@@H]1OC(c2ccccc2)Cc2c1ccc(O)c2O (stereo not given in full),895,,326,53,1066,,
,,40 nM,2.55 µM,98%,,,NC[C@@H]1O[C@H](c2ccccc2)Cc2c1ccc(O)c2O,,,,1113,,1525,
